Assay [1] deals with Aldo-keto reductase family 1 member B1 (Bos taurus) (UniProt P16116). The experiment in a line: Inhibition of aldose reductase in partially purified bovine lens preparation at 10e-7 M concentration. The method, boiled down: (§1)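 Aldose reductase partially purified from bovine lens, with the final chromatographic step of the earlier preparation omitted. Assay run in duplicate with test compound at 1 × 10^-6 M or 1 × 10^-7 M. Reported as % inhibition of enzymatic activity.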

In assay [2] the test system is Rattus norvegicus. The experiment in a line: […] inhibition of sorbitol accumulation in rat sciatic nerves at 10e-6 M concentration; NS=not significant. The class given is functional. The conditions noted are these: Sciatic nerve. An outline of the steps:
(§2)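 Sciatic nerves were taken from male Sprague-Dawley rats (200–250 g) after CO2 euthanasia. Nerves were incubated 3 h at 37 °C under 95% air/5% CO2 in Hank's salts buffer, pH 7.4, with 50 mM glucose and (0–5)×10^-5 M compound, in triplicate. Nerve sorbitol was measured spectrofluorometrically in duplicate, and the read-out was % inhibition of sorbitol accumulation.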

Assay [3] deals with Rattus norvegicus. Nature of the assay: […] inhibition of sorbitol accumulation in rat sciatic nerves at 10e-5 M concentration. The class given is functional, Sciatic nerve. An outline of the steps:
as §2

Assay [4] has as its system Rattus norvegicus. Nature of the assay: In vivo inhibition of galactitol accumulation in the diaphragm of rat at a dose of 48 mg/kg/day. The format is functional.
Assay [5] concerns the target Aldo-keto reductase family 1 member B1 (Bos taurus) (UniProt P16116). Nature of the assay: Inhibition of aldose reductase in partially purified bovine lens preparation at 10e-6 M. The method, boiled down:
as §1

Assay [6] concerns Rattus norvegicus. Nature of the assay: In vivo inhibition of galactitol accumulation in the diaphragm of rat at a dose of 97 mg/kg/day. The class given is functional.
Assay [7] deals with Rattus norvegicus. Nature of the assay: In vivo inhibition of galactitol accumulation in the sciatic nerves of rat at a dose of 57 mg/kg/day. The conditions noted are these: Sciatic nerve. The format is functional.
Assay [8] deals with Rattus norvegicus. Nature of the assay: In vivo inhibition of sorbitol accumulation in rat sciatic nerves at 10e-6 M concentration. The format is functional, Sciatic nerve. The method, boiled down: as §2
Assay [9] deals with Rattus norvegicus. Nature of the assay: In vivo inhibition of galactitol accumulation in the sciatic nerves of rat at a dose of 97 mg/kg/day. Conditions: Sciatic nerve. The format is functional.
Assay [10] concerns Rattus norvegicus. Nature of the assay: In vivo inhibition of galactitol accumulation in the diaphragm of rat at a dose of 57 mg/kg/day. The class given is functional.
The subject of assay [11] is Rattus norvegicus. Nature of the assay: In vivo inhibition of galactitol accumulation in the sciatic nerves of rat at a dose of 100 mg/kg/day; NS=not significant. The format is functional, organism-based. Conditions: Sciatic nerve.
Assay [12] has as its system Rattus norvegicus. The experiment in a line: In vivo inhibition of galactitol accumulation in the diaphragm of rat at a dose of 100 mg/kg/day. The class given is functional.
Assay [13] relates to Rattus norvegicus. Nature of the assay: In vivo inhibition of galactitol accumulation in the diaphragm of rat at a dose of 105 mg/kg/day; NS=not significant. The class given is functional, organism-based.
Assay [14] concerns Rattus norvegicus. Nature of the assay: In vivo inhibition of galactitol accumulation in the sciatic nerves of rat at a dose of 105 mg/kg/day; NS=not significant. The class given is functional, organism-based. Conditions: Sciatic nerve.
The test system of assay [15] is Rattus norvegicus. The experiment in a line: In vivo inhibition of galactitol accumulation in the sciatic nerves of rat at a dose of 100 mg/kg/day. The class given is functional. Conditions: Sciatic nerve.
For assay [16], the system named is Rattus norvegicus. Nature of the assay: In vivo inhibition of sorbitol accumulation in rat sciatic nerves at 5*10e-5 M concentration. The format is functional, Sciatic nerve. Conditions: in the assay text read “In vitro” for “In vivo”. An outline of the steps: as §2
Assay [17] concerns Rattus norvegicus. The experiment in a line: […] inhibition of sorbitol accumulation in rat sciatic nerves at 5*10e-6 M concentration. The format is functional, Sciatic nerve. The conditions noted are these: in the assay text read “In vitro” for “In vivo”. The method, boiled down: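 Sciatic nerves from male Sprague-Dawley rats (200–250 g), removed after CO2 euthanasia, incubated ex vivo for 3 h at 37 °C under 95% air/5% CO2 in Hank's salts buffer, pH 7.4, with 50 mM glucose and 5 × 10^-6 M test compound. Triplicate incubations; nerve sorbitol measured in duplicate by spectrofluorometric assay. Reported as % inhibition of sorbitol accumulation.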

The test system of assay [18] is Rattus norvegicus. Nature of the assay: In vivo inhibition of galactitol accumulation in the diaphragm of rat. at a dose of 26 mg/kg/day. The class given is functional.
Assay [19] deals with Rattus norvegicus. The experiment in a line: In vivo inhibition of galactitol accumulation in the sciatic nerves of rat at a dose of 26 mg/kg/day. The class given is functional. The conditions noted are these: Sciatic nerve.
The subject of assay [20] is Rattus norvegicus. Nature of the assay: In vivo inhibition of galactitol accumulation in the diaphragm of rat. at a dose of 100 mg/kg/day. The class given is functional.
In assay [21] the test system is Rattus norvegicus. Nature of the assay: In vivo inhibition of galactitol accumulation in the diaphragm of rat at a dose of 4 mg/kg/day. The class given is functional.
Assay [22] concerns Rattus norvegicus. Nature of the assay: In vivo inhibition of galactitol accumulation in the sciatic nerves of rat at a dose of 4 mg/kg/day. The class given is functional. The conditions noted are these: Sciatic nerve.
Assay [23] concerns Rattus norvegicus. Nature of the assay: In vivo inhibition of galactitol accumulation in the diaphragm of rat at a dose of 107 mg/kg/day. The format is functional.
In assay [24] the test system is Rattus norvegicus. Nature of the assay: In vivo inhibition of galactitol accumulation in the sciatic nerves of rat at a dose of 107 mg/kg/day. The format is functional. Conditions: Sciatic nerve.
For assay [25], the system named is Rattus norvegicus. Nature of the assay: In vivo inhibition of galactitol accumulation in the sciatic nerves of rat at a dose of 50 mg/kg/day; NS=not significant. The format is functional, organism-based. Conditions: Sciatic nerve.
For assay [26], the system named is Rattus norvegicus. The experiment in a line: In vivo inhibition of galactitol accumulation in the diaphragm of rat. at a dose of 50 mg/kg/day; NS=not significant. The format is functional, organism-based.
Assay [27] concerns Rattus norvegicus. Nature of the assay: In vivo inhibition of galactitol accumulation in the diaphragm of rat. at a dose of 27 mg/kg/day. The format is functional.
Assay [28] has as its system Rattus norvegicus. The experiment in a line: In vivo inhibition of galactitol accumulation in the sciatic nerves of rat at a dose of 27 mg/kg/day. Conditions: Sciatic nerve. The format is functional.
Assay [29] has as its system Rattus norvegicus. The experiment in a line: In vivo inhibition of galactitol accumulation in the diaphragm of rat at a dose of 10 mg/kg/day. The format is functional.
Assay [30] has as its system Rattus norvegicus. The experiment in a line: In vivo inhibition of galactitol accumulation in the sciatic nerves of rat at a dose of 10 mg/kg/day. The format is functional. The conditions noted are these: Sciatic nerve.

Molecules are shown by their SMILES. Calls of active or inactive are those of the source. The rule behind the calls is not given here.

On to `COC(=O)N(CC(=O)O)C(=O)c1cccc2c(C(F)(F)F)c(OC)ccc12`, for which the inhibition (as a rule, the change of the read-out against control, counted positive when it falls) in [1] was 82%; in assay [5] it was 97%. The inhibition entry in assay [2] was “inactive”. The Inhibition (usually the drop in the measured response relative to a control, in per cent) in assay [3] is on record as 58%. Also, the inhibition in vivo (commonly how much of the control response was suppressed) at 48 mg/kg/day in assay [4] amounted to 54%.
For the molecule `CCOC(=O)N(CC(=O)O)C(=O)c1cccc2c(C(F)(F)F)c(OC)ccc12`, the results for the inhibition in assay [1] and in assay [5] were 81% and 98%, respectively. The inhibition in vivo at 97 mg/kg/day in [6] came to 83%; in assay [9] it was 90%. Further, the inhibition in vivo at 57 mg/kg/day in assay [7] came to 56%; in assay [10] it was 70%. Besides, the values for the Inhibition in assay [8] and in assay [3] were 51% and 88%, respectively.
As for `COc1ccc2c(C(=O)N(CC(=O)O)C(=O)N(C)C)cccc2c1C(F)(F)F`, the inhibition result in [11] and in [2] was “inactive” in each case. Further, the Inhibition in assay [3] is reported as 34%. Besides, in assay [5], the inhibition turned out to be 3%. Besides, in [12], the inhibition in vivo at 100 mg/kg/day was determined as 21%.
Consider `COc1ccc2c(C(=O)N(CC(=O)O)C(=O)OCC(C)(C)C)cccc2c1C(F)(F)F`, for which the inhibition in assay [1] came to 18%; in [5], 64%. The Inhibition in assay [8] was 28%; in assay [3] it was 37%. Further, the inhibition result in [13] and in assay [14] was “inactive” in each case.
As for `COc1ccc2c(/C(=N/C#N)N(C)CC(=O)O)cccc2c1C(F)(F)F`, the inhibition in assay [1] stood at 80%; in assay [5], 81%. Further, the inhibition in vivo at 100 mg/kg/day in [15] was 61%; in assay [20], 72%. Further, the Inhibition in assay [16] was found to be 81%; in [17], 70%. The inhibition in vivo at 26 mg/kg/day in assay [18] is 44%; in assay [19] it was 30%.
For `O=C1NC(=O)[C@@]2(CCOc3ccc(F)cc32)N1` [SORBINIL], the inhibition is 10% in assay [1] and 45% in [5]. Besides, the inhibition in vivo at 4 mg/kg/day in assay [21] was 69%; in assay [22], 55%. For the same molecule, the Inhibition in [8] came out at 27%; in [17] it was 74%; in assay [3], 96%.
With `COc1ccc2c(C(=O)N(C=O)CC(=O)O)cccc2c1C(F)(F)F`, the inhibition in assay [1] was 89%; in [5] it was 96%. Besides, the figures for the Inhibition in assay [8] and in [3] were 42% and 65%, respectively. Also, the inhibition in vivo at 107 mg/kg/day in assay [23] was 82%; in [24], 51%.
As for `COc1ccc2c(C(=O)N(CC(=O)O)C(=O)c3ccccc3)cccc2c1C(F)(F)F`, the inhibition is 15% in assay [1] and 62% in assay [5]. For the same molecule, the inhibition entry in [25] and in assay [26] was “inactive” each time. For the same molecule, the figures for the Inhibition in assay [8] and in assay [3] were 40% and 31%, respectively.
For the molecule `CSc1ccc2c(C(=S)N(C)CC(=O)O)cccc2c1C(F)(F)F`, the figures for the inhibition in vivo at 27 mg/kg/day in [27] and in [28] were 90% and 64%, respectively. Further, the inhibition in [1] came out at 71%; in assay [5] it was 95%. Further, the Inhibition in assay [8] is given as 72%; in [3], 93%. In addition, the inhibition in vivo at 10 mg/kg/day in assay [29] was 86%; in assay [30], 26%.

Source of the values: ChEMBL document CHEMBL1124370 (1989).
